Data taken from ChEMBL document CHEMBL4043093, “2-Oxo-3, 4-dihydropyrimido[4, 5-d]pyrimidinyl derivatives as new irreversible pan fibroblast growth factor receptor (FGFR) inhibitors” (Eur J Med Chem, 2017).

Tests used:
[1] = target: Atypical kinase COQ8A, mitochondrial (Homo sapiens) (UniProt Q8NI60); test: Inhibition of wild-type human […] ADCK3 (M280 to Q647 residues) expressed in Escherichia coli BL21 assessed as residual activity at 1000 nM after 30 mins by Kinomescan method relative to control
In short: (§1)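 Single-point screen at a fixed 1 µM, run within a 456-kinase DiscoveRx KINOMEscan panel. Each kinase's read-out is Percent Control, i.e. signal relative to a control without compound. Hits were scored by a Percent Control < 35 cut-off, and an S(35) selectivity score was calculated across the non-mutant kinases.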

[2] = target: Serine/threonine-protein kinase PAK 6 (Homo sapiens) (UniProt Q9NQU5); test: Inhibition of wild-type human partial length PAK6 (N298 to C681 residues) expressed in Escherichia coli BL21 assessed as residual activity at 1000 nM after 30 mins by Kinomescan method relative to control
[3] = target: Protein kinase C delta type (Homo sapiens) (UniProt Q05655); test: Inhibition of wild-type human partial length PRKCD (Q328 to D676 residues) expressed in Escherichia coli BL21 assessed as residual activity at 1000 nM after 30 mins by Kinomescan method relative to control
[4] = target: Membrane-associated tyrosine- and threonine-specific cdc2-inhibitory kinase (Homo sapiens) (UniProt Q99640); test: Inhibition of wild-type human partial length PKMYT1 (A88 to G366 residues) expressed in Escherichia coli BL21 assessed as residual activity at 1000 nM after 30 mins by Kinomescan method relative to control
[5] = target: Serine/threonine-protein kinase tousled-like 2 (Homo sapiens) (UniProt Q86UE8); test: Inhibition of wild-type human partial length TLK2 (E424 to N749 residues) expressed in Escherichia coli BL21 assessed as residual activity at 1000 nM after 30 mins by Kinomescan method relative to control
[6] = target: Atypical kinase COQ8B, mitochondrial (Homo sapiens) (UniProt Q96D53); test: Inhibition of wild-type human full length ADCK4 (M1 to S544 residues) expressed in Escherichia coli BL21 assessed as residual activity at 1000 nM after 30 mins by Kinomescan method relative to control; in short: as §1
[7] = target: MAP kinase-activated protein kinase 2 (Homo sapiens) (UniProt P49137); test: Inhibition of wild-type human partial length MAPKAPK2 (V48 to D345 residues) expressed in Escherichia coli BL21 assessed as residual activity at 1000 nM after 30 mins by Kinomescan method relative to control
[8] = target: Fibroblast growth factor receptor 3 (Homo sapiens, UniProt P22607); test: Inhibition of human recombinant His-tagged FGFR3 cytoplasmic domain (399 to 806 residues) expressed in baculovirus using Tyr-4 peptide after 1 hr by FRET-based Z'-Lyte assay
[9] = tested on: Tyrosine-protein kinase ABL1 (Homo sapiens), P00519 [Q252H]; test: Inhibition of human phosphorylated ABL1 Q252H mutant expressed in HEK293 cells assessed as residual activity at 1000 nM after 30 mins by Kinomescan method relative to control; assay type: cell-based; in short: as §1
[10] = target: Insulin-like growth factor 1 receptor (Homo sapiens) (UniProt P08069); test: Inhibition of wild-type human partial length IGF1R (L972 to D1294 residues) expressed in Escherichia coli BL21 assessed as residual activity at 1000 nM after 30 mins by Kinomescan method relative to control
[11] = target: Ribosomal protein S6 kinase alpha-3 (Homo sapiens) (UniProt P51812); test: Inhibition of wild-type human partial length C-terminal RSK3 kinase domain 2 (V403 to K700 residues) expressed in Escherichia coli BL21 assessed as residual activity at 1000 nM after 30 mins by Kinomescan method relative to control
[12] = target: Serine/threonine-protein kinase MAK (Homo sapiens) (UniProt P20794); test: Inhibition of wild-type human partial length MAK (M1 to P314 residues) expressed in Escherichia coli BL21 assessed as residual activity at 1000 nM after 30 mins by Kinomescan method relative to control
[13] = target: RAF proto-oncogene serine/threonine-protein kinase (Homo sapiens) (UniProt P04049); test: Inhibition of wild-type human partial length RAF1 (I330 to T640 residues) expressed in Escherichia coli BL21 assessed as residual activity at 1000 nM after 30 mins by Kinomescan method relative to control
[14] = target: Dual specificity mitogen-activated protein kinase kinase 3 (Homo sapiens) (UniProt P46734); test: Inhibition of wild-type human full length MEK3 (M1 to S318 residues) expressed in HEK293 cells assessed as residual activity at 1000 nM after 30 mins by Kinomescan method relative to control; assay type: cell-based
In short: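 Single-concentration screen at 1 µM across a 456-kinase KINOMEscan panel. The read-out is Percent Control for each kinase.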

[15] = target: 5'-AMP-activated protein kinase catalytic subunit alpha-2 (Homo sapiens) (UniProt P54646); test: Inhibition of wild-type human partial length AMPK alpha2 (M1 to E306 residues) expressed in Escherichia coli BL21 assessed as residual activity at 1000 nM after 30 mins by Kinomescan method relative to control
[16] = target: Phosphatidylinositol 4-phosphate 5-kinase type-1 gamma (Homo sapiens) (UniProt O60331); test: Inhibition of wild-type human partial length PIP5K1C (M1 to T668 residues) expressed in HEK293 cells assessed as residual activity at 1000 nM after 30 mins by Kinomescan method relative to control; assay type: cell-based
[17] = target: Mitogen-activated protein kinase kinase kinase 10 (Homo sapiens) (UniProt Q02779); test: Inhibition of wild-type human partial length MLK2 (V52 to W380 residues) expressed in Escherichia coli BL21 assessed as residual activity at 1000 nM after 30 mins by Kinomescan method relative to control
[18] = target: Phosphatidylinositol 5-phosphate 4-kinase type-2 gamma (Homo sapiens) (UniProt Q8TBX8); test: Inhibition of wild-type human partial length PIP5K2C (M1 to A421 residues) expressed in HEK293 cells assessed as residual activity at 1000 nM after 30 mins by Kinomescan method relative to control; assay type: cell-based
[19] = target: Receptor-interacting serine/threonine-protein kinase 2 (Homo sapiens) (UniProt O43353); test: Inhibition of wild-type human partial length RIPK2 (M1 to K310 residues) expressed in Escherichia coli BL21 assessed as residual activity at 1000 nM after 30 mins by Kinomescan method relative to control
[20] = target: Dual specificity protein kinase CLK3 (Homo sapiens) (UniProt P49761); test: Inhibition of wild-type human full length CLK3 (M1 to R490 residues) expressed in Escherichia coli BL21 assessed as residual activity at 1000 nM after 30 mins by Kinomescan method relative to control; in short: as §1
[21] = tested on: Epidermal growth factor receptor (Homo sapiens), P00533 [T790M]; test: Inhibition of human partial length EGFR T790M mutant (R669 to G1022 residues) expressed in HEK293 cells assessed as residual activity at 1000 nM after 30 mins by Kinomescan method relative to control; assay type: cell-based
In short: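 KINOMEscan binding panel of 456 kinases, with the test compound at a single concentration of 1 µM. Read-out is Percent Control.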

Sequence of Phosphatidylinositol 4-phosphate 5-kinase type-1 gamma (Homo sapiens) (O60331 whole entry, the tested form may be a part): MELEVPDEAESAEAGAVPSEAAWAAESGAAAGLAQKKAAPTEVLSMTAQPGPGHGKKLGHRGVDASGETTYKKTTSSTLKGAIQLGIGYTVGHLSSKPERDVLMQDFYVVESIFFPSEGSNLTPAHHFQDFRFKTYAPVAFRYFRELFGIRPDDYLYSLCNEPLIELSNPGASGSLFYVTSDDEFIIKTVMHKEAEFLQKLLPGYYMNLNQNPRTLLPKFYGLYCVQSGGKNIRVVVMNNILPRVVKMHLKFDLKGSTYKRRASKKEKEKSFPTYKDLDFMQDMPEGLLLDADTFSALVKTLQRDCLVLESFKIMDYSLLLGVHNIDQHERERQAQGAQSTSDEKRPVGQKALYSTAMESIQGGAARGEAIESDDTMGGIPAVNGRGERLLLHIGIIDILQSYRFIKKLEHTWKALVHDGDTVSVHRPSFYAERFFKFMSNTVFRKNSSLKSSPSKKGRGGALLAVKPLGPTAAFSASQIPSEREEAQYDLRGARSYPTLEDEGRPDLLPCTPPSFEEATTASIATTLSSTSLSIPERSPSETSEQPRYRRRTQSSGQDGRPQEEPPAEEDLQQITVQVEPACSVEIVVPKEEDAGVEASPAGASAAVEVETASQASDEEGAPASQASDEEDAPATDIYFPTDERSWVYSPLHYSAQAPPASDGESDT
Sequence of Protein kinase C delta type (Homo sapiens) (Q05655 whole entry, looked up, the tested form may be a part): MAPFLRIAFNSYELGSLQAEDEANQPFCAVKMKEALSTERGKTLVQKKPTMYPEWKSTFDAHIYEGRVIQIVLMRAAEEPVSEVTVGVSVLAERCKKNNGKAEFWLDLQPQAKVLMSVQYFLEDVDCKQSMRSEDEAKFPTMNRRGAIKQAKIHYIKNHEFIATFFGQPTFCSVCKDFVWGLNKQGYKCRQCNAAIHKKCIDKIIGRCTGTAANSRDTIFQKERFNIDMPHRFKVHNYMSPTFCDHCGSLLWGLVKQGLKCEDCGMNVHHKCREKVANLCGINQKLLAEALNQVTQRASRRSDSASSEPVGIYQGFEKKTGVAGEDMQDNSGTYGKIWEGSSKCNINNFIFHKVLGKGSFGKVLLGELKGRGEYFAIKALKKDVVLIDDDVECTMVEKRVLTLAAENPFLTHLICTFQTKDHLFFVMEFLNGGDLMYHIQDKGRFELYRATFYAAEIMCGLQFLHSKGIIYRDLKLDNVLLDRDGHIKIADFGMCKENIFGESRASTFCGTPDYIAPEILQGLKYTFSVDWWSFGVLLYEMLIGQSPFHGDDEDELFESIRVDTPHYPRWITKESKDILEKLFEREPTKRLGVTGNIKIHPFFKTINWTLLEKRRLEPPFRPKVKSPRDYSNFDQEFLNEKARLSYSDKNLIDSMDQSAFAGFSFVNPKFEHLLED
Sequence of MAP kinase-activated protein kinase 2 (Homo sapiens) (P49137 whole entry, looked up, the tested form may be a part): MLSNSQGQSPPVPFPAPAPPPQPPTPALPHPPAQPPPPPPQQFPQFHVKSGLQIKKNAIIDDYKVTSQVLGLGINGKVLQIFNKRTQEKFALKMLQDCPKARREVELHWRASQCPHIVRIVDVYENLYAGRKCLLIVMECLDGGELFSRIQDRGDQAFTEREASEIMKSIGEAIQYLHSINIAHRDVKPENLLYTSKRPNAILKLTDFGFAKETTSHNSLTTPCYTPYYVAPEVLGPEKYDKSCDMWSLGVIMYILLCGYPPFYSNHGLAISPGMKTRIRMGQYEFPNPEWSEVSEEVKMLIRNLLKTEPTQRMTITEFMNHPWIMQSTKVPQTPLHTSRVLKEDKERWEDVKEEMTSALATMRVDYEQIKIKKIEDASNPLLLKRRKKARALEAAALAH
Sequence of Mitogen-activated protein kinase kinase kinase 10 (Homo sapiens) (Q02779 whole entry, looked up, the tested form may be a part): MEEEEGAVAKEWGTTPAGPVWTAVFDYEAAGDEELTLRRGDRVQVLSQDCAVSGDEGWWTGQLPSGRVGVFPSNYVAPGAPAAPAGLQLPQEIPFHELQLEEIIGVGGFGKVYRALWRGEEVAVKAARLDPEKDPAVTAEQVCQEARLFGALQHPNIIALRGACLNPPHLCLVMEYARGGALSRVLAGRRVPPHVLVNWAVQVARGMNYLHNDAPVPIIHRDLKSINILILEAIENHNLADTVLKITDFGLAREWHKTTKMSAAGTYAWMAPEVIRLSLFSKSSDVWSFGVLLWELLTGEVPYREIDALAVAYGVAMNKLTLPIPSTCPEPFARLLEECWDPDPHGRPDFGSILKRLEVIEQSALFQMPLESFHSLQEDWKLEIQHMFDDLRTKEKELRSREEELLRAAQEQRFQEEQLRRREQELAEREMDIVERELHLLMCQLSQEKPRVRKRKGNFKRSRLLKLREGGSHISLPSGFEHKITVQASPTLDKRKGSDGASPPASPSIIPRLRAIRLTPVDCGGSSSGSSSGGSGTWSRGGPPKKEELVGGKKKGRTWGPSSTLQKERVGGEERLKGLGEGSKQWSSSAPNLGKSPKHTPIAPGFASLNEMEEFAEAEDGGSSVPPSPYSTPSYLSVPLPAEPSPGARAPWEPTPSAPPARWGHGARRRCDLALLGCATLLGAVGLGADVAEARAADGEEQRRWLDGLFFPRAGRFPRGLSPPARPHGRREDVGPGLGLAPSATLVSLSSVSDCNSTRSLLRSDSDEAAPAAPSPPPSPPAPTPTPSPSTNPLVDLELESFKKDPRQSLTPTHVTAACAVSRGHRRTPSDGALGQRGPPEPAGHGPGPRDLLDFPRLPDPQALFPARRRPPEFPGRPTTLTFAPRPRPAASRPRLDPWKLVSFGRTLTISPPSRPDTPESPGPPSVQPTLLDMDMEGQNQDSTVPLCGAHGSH
Sequence of Membrane-associated tyrosine- and threonine-specific cdc2-inhibitory kinase (Homo sapiens) (Q99640 whole entry, the tested form may be a part): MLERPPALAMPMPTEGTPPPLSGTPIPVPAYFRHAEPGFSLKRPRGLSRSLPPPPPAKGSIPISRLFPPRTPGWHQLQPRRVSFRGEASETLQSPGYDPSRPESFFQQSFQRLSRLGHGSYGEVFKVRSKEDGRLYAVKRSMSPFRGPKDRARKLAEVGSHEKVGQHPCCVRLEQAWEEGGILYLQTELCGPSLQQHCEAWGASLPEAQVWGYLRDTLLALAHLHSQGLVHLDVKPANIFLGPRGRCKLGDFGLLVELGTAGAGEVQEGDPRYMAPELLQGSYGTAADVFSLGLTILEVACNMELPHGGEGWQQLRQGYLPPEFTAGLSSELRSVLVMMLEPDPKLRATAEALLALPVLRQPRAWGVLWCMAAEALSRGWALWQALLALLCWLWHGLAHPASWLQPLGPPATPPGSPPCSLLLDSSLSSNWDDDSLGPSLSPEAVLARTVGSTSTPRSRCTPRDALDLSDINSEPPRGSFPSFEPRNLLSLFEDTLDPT
Sequence of Serine/threonine-protein kinase PAK 6 (Homo sapiens) (Q9NQU5 whole entry, looked up, the tested form may be a part): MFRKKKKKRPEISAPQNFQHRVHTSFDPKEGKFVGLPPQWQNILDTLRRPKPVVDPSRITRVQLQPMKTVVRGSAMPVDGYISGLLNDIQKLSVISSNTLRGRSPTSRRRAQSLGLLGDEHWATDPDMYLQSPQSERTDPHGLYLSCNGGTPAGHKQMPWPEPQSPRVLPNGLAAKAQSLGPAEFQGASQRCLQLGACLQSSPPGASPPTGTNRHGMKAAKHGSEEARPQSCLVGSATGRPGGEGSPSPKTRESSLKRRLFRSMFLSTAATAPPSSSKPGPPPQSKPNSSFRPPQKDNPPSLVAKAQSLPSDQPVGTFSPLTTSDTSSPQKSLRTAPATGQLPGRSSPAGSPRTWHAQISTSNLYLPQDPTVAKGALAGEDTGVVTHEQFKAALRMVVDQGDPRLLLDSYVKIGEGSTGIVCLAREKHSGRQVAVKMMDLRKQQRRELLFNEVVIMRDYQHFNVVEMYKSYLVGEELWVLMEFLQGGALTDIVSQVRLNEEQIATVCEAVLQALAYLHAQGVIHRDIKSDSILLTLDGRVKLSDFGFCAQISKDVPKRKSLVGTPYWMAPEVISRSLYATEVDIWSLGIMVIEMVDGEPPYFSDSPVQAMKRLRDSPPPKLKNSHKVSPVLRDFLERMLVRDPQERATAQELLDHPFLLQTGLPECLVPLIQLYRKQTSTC
Sequence of Dual specificity protein kinase CLK3 (Homo sapiens) (P49761 whole entry, looked up, the tested form may be a part): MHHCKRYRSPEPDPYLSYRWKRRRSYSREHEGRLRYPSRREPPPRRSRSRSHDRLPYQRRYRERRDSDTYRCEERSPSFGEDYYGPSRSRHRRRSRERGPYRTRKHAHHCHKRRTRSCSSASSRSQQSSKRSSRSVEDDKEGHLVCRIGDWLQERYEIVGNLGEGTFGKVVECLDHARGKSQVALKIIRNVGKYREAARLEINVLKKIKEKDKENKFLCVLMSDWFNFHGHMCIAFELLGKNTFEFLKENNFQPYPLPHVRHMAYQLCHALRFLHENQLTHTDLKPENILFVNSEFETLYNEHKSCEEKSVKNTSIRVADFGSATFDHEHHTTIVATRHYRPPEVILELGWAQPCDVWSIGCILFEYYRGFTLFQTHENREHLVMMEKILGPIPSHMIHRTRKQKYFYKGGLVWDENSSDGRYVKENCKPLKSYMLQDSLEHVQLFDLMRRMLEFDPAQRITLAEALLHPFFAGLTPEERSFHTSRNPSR
Sequence of Serine/threonine-protein kinase MAK (Homo sapiens) (P20794 whole entry, the tested form may be a part): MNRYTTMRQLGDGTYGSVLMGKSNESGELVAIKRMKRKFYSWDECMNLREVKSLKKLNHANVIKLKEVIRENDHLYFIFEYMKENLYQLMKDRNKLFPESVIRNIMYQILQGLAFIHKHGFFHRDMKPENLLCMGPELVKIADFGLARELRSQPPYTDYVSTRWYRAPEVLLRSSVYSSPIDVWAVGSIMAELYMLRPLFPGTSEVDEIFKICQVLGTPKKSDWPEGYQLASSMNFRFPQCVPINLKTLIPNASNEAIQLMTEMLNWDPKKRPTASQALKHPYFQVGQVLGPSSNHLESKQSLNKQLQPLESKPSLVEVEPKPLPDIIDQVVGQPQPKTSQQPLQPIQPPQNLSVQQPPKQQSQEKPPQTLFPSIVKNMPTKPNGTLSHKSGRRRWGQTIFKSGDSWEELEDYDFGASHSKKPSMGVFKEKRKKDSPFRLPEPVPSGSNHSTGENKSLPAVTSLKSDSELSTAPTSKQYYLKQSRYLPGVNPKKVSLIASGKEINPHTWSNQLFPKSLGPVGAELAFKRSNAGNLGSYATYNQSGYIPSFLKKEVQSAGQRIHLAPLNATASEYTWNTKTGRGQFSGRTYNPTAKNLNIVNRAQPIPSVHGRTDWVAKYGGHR

`COc1cc(OC)c(Cl)c(N2Cc3cnc(Nc4ccc(F)cc4)nc3N(C3CCN(C(=O)/C=C/CN(C)C)CC3)C2=O)c1Cl` gave an Activity [1] of 100%, an Activity [2] of 100% and an Activity [3] of 93%. The Activity [4] was 100%, the Activity [5] was 96% and the Activity [6] was 94%. It also gave an Activity [7] of 99%, an IC50 [8] of 5.07 nM and an Activity [9] of 31%. The Activity [10] was 83%, the Activity [11] was 88% and the Activity [12] was 100%. The Activity [13] was 96%, the Activity [14] was 90% and the Activity [15] was 89%. The Activity [16] was 92%, the Activity [17] was 94% and the Activity [18] was 6.3%. It also gave an Activity [19] of 100%, an Activity [20] of 100% and an Activity [21] of 94%.
